Tests used:
Type in all cases: functional
CCRF-CEM = test: Growth inhibition of human CCRF-CEM cells incubated for 48 hrs by sulforhodamine B assay
Procedure, shortened: (§1)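 NCI-60 screen. Compounds were dosed at five concentrations spanning 10^-4 to 10^-8 M for 48 h at 37 °C. Cells were TCA-fixed, stained with 0.4% SRB and read at 515 nm against time-zero and vehicle controls. GI50 is the concentration giving a 50% reduction in net protein increase.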

HL-60(TB) = test: Growth inhibition of human HL-60(TB) cells incubated for 48 hrs by sulforhodamine B assay; details: HL-60, 48 h
Procedure, shortened: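 Performed at NCI's 60-line screen. Cells grown in RPMI with 5% FBS and 2 mM L-glutamine, plated 5,000–40,000 cells/well and incubated 24 h at 37 °C before compound addition. DMSO stocks were diluted in medium with gentamicin, and five concentrations spanning 10^-4 to 10^-8 M were tested. Exposure was 48 h. Cells were fixed with TCA, stained with SRB, and read at 515 nm. GI50 taken from log dose-response curves as 50% reduction in net protein increase versus control.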

K562 = test: Growth inhibition of human K562 cells incubated for 48 hrs by sulforhodamine B assay; details: K562, 48 h; procedure, shortened: as §1
MOLT-4 = test: Growth inhibition of human MOLT4 cells incubated for 48 hrs by sulforhodamine B assay; details: MOLT-4, 48 h; procedure, shortened: as §1
RPMI-8226 = test: Growth inhibition of human RPMI8226 cells incubated for 48 hrs by sulforhodamine B assay; details: RPMI-8226, 48 h; procedure, shortened: as §1
A549 = test: Growth inhibition of human A549/ATCC cells incubated for 48 hrs by sulforhodamine B assay; details: A549, 48 h; procedure, shortened: as §1
HOP-92 = test: Growth inhibition of human HOP92 cells incubated for 48 hrs by sulforhodamine B assay; details: HOP-92, 48 h; procedure, shortened: as §1
NCI-H226 = test: Growth inhibition of human NCI-H226 cells incubated for 48 hrs by sulforhodamine B assay; details: NCI-H226, 48 h; procedure, shortened: as §1
NCI-H23 = test: Growth inhibition of human NCI-H23 cells incubated for 48 hrs by sulforhodamine B assay; details: NCI-H23, 48 h; procedure, shortened: as §1
NCI-H322M = test: Growth inhibition of human NCI-H322M cells incubated for 48 hrs by sulforhodamine B assay; procedure, shortened: as §1
NCI-H460 = test: Growth inhibition of human NCI-H460 cells incubated for 48 hrs by sulforhodamine B assay; details: NCI-H460, 48 h; procedure, shortened: as §1
NCI-H522 = test: Growth inhibition of human NCI-H522 cells incubated for 48 hrs by sulforhodamine B assay; details: NCI-H522, 48 h; procedure, shortened: as §1
HCC 2998 = test: Growth inhibition of human HCC2998 cells incubated for 48 hrs by sulforhodamine B assay; details: HCC 2998, 48 h; procedure, shortened: as §1
HCT-116 = test: Growth inhibition of human HCT116 cells incubated for 48 hrs by sulforhodamine B assay; details: HCT-116, 48 h; procedure, shortened: as §1
HCT-15 = test: Growth inhibition of human HCT15 cells incubated for 48 hrs by sulforhodamine B assay; details: HCT-15, 48 h; procedure, shortened: as §1
HT-29 = test: Growth inhibition of human HT-29 cells incubated for 48 hrs by sulforhodamine B assay; details: HT-29, 48 h; procedure, shortened: as §1
KM12 = test: Growth inhibition of human KM12 cells incubated for 48 hrs by sulforhodamine B assay; details: KM12, 48 h; procedure, shortened: as §1
SW-620 = test: Growth inhibition of human SW620 cells incubated for 48 hrs by sulforhodamine B assay; details: SW-620, 48 h
Procedure, shortened: (§2)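 NCI-60 screen run at NCI. Cells grown in RPMI medium with 5% FBS and 2 mM L-glutamine, plated at 5,000–40,000 cells/well, and preincubated 24 h at 37 °C. Time-zero plates were TCA-fixed. Compounds came from DMSO stocks and were tested at five concentrations from 10^-4 to 10^-8 M for 48 h. Cells were then TCA-fixed, stained with 0.4% SRB, and OD read at 515 nm. GI50 is the concentration giving a 50% reduction in net protein increase versus control.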

SF-268 = test: Growth inhibition of human SF268 cells incubated for 48 hrs by sulforhodamine B assay; details: SF-268, 48 h; procedure, shortened: as §1
SF-295 = test: Growth inhibition of human SF295 cells incubated for 48 hrs by sulforhodamine B assay; details: SF-295, 48 h; procedure, shortened: as §1
SF-539 = test: Growth inhibition of human SF539 cells incubated for 48 hrs by sulforhodamine B assay; details: SF-539, 48 h; procedure, shortened: as §1
SNB-19 = test: Growth inhibition of human SNB19 cells incubated for 48 hrs by sulforhodamine B assay; details: SNB-19, 48 h; procedure, shortened: as §2
U-251 = test: Growth inhibition of human U251 cells incubated for 48 hrs by sulforhodamine B assay; details: U-251, 48 h; procedure, shortened: as §2
LOX IMVI = test: Growth inhibition of human LOXIMVI cells incubated for 48 hrs by sulforhodamine B assay; procedure, shortened: as §1
Malme-3M = test: Growth inhibition of human MALME-3M cells incubated for 48 hrs by sulforhodamine B assay; procedure, shortened: as §1
SK-MEL-28 = test: Growth inhibition of human SK-MEL-28 cells incubated for 48 hrs by sulforhodamine B assay; details: SK-MEL-28, 48 h; procedure, shortened: as §1
UACC-257 = test: Growth inhibition of human UACC257 cells incubated for 48 hrs by sulforhodamine B assay; details: UACC-257, 48 h; procedure, shortened: as §2
UACC-62 = test: Growth inhibition of human UACC62 cells incubated for 48 hrs by sulforhodamine B assay; details: UACC-62, 48 h; procedure, shortened: as §2
OVCAR-5 = test: Growth inhibition of human OVCAR5 cells incubated for 48 hrs by sulforhodamine B assay; details: OVCAR-5, 48 h; procedure, shortened: as §1
OVCAR-8 = test: Growth inhibition of human OVCAR8 cells incubated for 48 hrs by sulforhodamine B assay; details: OVCAR-8, 48 h; procedure, shortened: as §1
NCI/ADR-RES = test: Growth inhibition of human NCI/ADR-RES cells incubated for 48 hrs by sulforhodamine B assay; procedure, shortened: as §1
A498 = test: Growth inhibition of human A498 cells incubated for 48 hrs by sulforhodamine B assay; details: A498, 48 h; procedure, shortened: as §1
RXF 393 = test: Growth inhibition of human RXF393 cells incubated for 48 hrs by sulforhodamine B assay; details: RXF 393, 48 h; procedure, shortened: as §1
SN12C = test: Growth inhibition of human SN12C cells incubated for 48 hrs by sulforhodamine B assay; procedure, shortened: as §1
UO-31 = test: Growth inhibition of human UO31 cells incubated for 48 hrs by sulforhodamine B assay; details: UO-31, 48 h; procedure, shortened: as §2
MCF7 = test: Growth inhibition of human MCF7 cells incubated for 48 hrs by sulforhodamine B assay; details: MCF7, 48 h; procedure, shortened: as §1
[1] = Cytotoxicity against human M9-ENL1 cells assessed as reduction in cell viability by trypan blue staining-based assay
Procedure, shortened: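 M9-ENL1 AML cells (MLL-ENL-transduced human blood cells) plated at 10^6 cells/mL in alpha-MEM with 5% human plasma, 20% FBS, SCF, IL-3, IL-7 and FLT3. Drug diluted from DMSO stock into PBS, final DMSO ≤0.5%. After 24 h exposure, dead cells assessed by trypan blue and by flow cytometry (Annexin V/PI or Annexin V/7-AAD). Viability normalized to vehicle; EC50 from dose-response curves; triplicate.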

| Structure (SMILES) | GI50 (CCRF-CEM) | GI50 (HL-60(TB)) | GI50 (K562) | GI50 (MOLT-4) | GI50 (RPMI-8226) | GI50 (A549) | GI50 (HOP-92) | GI50 (NCI-H226) | GI50 (NCI-H23) | GI50 (NCI-H322M) | GI50 (NCI-H460) | GI50 (NCI-H522) | GI50 (HCC 2998) | GI50 (HCT-116) | GI50 (HCT-15) | GI50 (HT-29) | GI50 (KM12) | GI50 (SW-620) | GI50 (SF-268) | GI50 (SF-295) | other results |
| --- | --- | --- | --- | --- | --- | --- | --- | --- | --- | --- | --- | --- | --- | --- | --- | --- | --- | --- | --- | --- | --- |
| C=C1C(=O)O[C@@H]2[C@H]3O[C@]3(C)CC/C=C(/COC(=O)c3cc4ccccc4s3)CC[C@@H]12 | 400 nM | 1890 nM | 810 nM | 1880 nM | 560 nM | 2040 nM | 1680 nM | 2000 nM | 1740 nM | 1980 nM | 2210 nM | 980 nM | 1750 nM | 590 nM | 400 nM | 490 nM | 1780 nM | 510 nM | 1540 nM | 3330 nM | GI50 (SF-539): 1600 nM; GI50 (SNB-19): 2090 nM; GI50 (U-251): 1520 nM; GI50 (LOX IMVI): 200 nM; GI50 (Malme-3M): 1820 nM; GI50 (SK-MEL-28): 1760 nM; GI50 (UACC-257): 1770 nM; GI50 (UACC-62): 1850 nM; GI50 (OVCAR-5): 2020 nM; GI50 (OVCAR-8): 1800 nM; GI50 (NCI/ADR-RES): 2140 nM; GI50 (A498): 10100 nM; GI50 (RXF 393): 1230 nM; GI50 (SN12C): 2060 nM; GI50 (UO-31): 1400 nM; GI50 (MCF7): 380 nM; EC50 [1]: 2700 nM |
| CN(C)CC1C(=O)O[C@@H]2[C@H]3O[C@]3(C)CC/C=C(/COC(=O)c3cc4ccccc4[nH]3)CC[C@@H]12.O=C(O)/C=C/C(=O)O (some centres undefined) | 320 nM | 240 nM | 630 nM | 1510 nM | 280 nM | 2440 nM | 1400 nM | 1980 nM | 1960 nM | 10800 nM | 5850 nM | 1220 nM | 1720 nM | 290 nM | 290 nM | 430 nM | 2240 nM | 1700 nM | 1480 nM | 3950 nM | GI50 (SF-539): 2510 nM; GI50 (SNB-19): 11900 nM; GI50 (U-251): 2610 nM; GI50 (LOX IMVI): 170 nM; GI50 (Malme-3M): 2010 nM; GI50 (SK-MEL-28): 2210 nM; GI50 (UACC-257): 1470 nM; GI50 (UACC-62): 1650 nM; GI50 (OVCAR-5): 2380 nM; GI50 (OVCAR-8): 1680 nM; GI50 (NCI/ADR-RES): 1420 nM; GI50 (A498): 13100 nM; GI50 (RXF 393): 1140 nM; GI50 (SN12C): 2210 nM; GI50 (UO-31): 520 nM; GI50 (MCF7): 610 nM; EC50 [1]: 2800 nM |

— ChEMBL document CHEMBL4138104, “Indole carboxylic acid esters of melampomagnolide B are potent anticancer agents against both hematological and solid tumor cells” (Eur J Med Chem, 2017)
